{"data": "Experimental data pooled from the literature", "target": "Tyrosine-protein kinase Fyn (FYN, Homo sapiens, UniProt P06241)", "note": "Each line is one published result; the experiments were not run side by side."}
{"Compound": "CN(C)CC#Cc1ccc(OCCCc2sc(N3CCc4cccc(C(=O)Nc5nc6ccccc6s5)c4C3)nc2C(=O)O)c(F)c1", "test": "cell-free assay, competition with immobilised ligand", "setting": "1 µM", "remaining binding [%]": 96}
{"Compound": "COc1cnc(Nc2cccc(S(N)(=O)=O)c2)nc1N1CCN(c2ccccc2)C(=O)C1", "test": "binding, competition with immobilised ligand", "setting": "1 µM", "remaining binding [%]": 100}
{"Compound": "FC(F)(F)Oc1cccc(-c2cnc3ccc(-c4ccncc4)nn23)c1", "test": "cell-free assay, competition with immobilised ligand", "setting": "5 µM", "remaining binding [%]": 51}
{"Compound": "C[C@H]1CCN(c2nccc(-c3cnn4ncccc34)n2)C1", "test": "binding", "setting": "1 µM", "remaining binding [%]": 100}
{"Compound": "COc1ccc2c(c1)O[C@H](c1ccc(OC)c(OC)c1)C[C@@H]2NC(=O)C1(c2ccc3c(c2)OC(F)(F)O3)CC1", "test": "cell-free assay, competition with immobilised ligand", "setting": "1 µM", "remaining binding [%]": 100}
{"Compound": "O=C(c1ccc(Nc2ncc(Cl)c(-c3cc4ccccc4s3)n2)cc1)N1CCC(N2CCCC2)CC1", "test": "binding, competition with immobilised ligand", "setting": "1 µM", "remaining binding [%]": 96}
{"Compound": "O=C(NCC1CCOCC1)c1n[nH]cc1NC(=O)c1c(F)cccc1F", "test": "binding, competition with immobilised ligand", "setting": "1 µM", "remaining binding [%]": 100}
{"Compound": "Nc1ncc2c(n1)-c1c([nH]c3ccc(C#CC4CC4)cc13)CCCC2", "test": "binding, competition with immobilised ligand", "setting": "1 µM", "remaining binding [%]": 100}
{"Compound": "NS(=O)(=O)c1cc(NC(=O)C2(c3ccccc3Cl)CC2)ccc1Oc1cccc(Cl)c1", "test": "cell-free assay, competition with immobilised ligand", "setting": "1 µM", "remaining binding [%]": 100}
{"Compound": "COc1ccnn2ncc(-c3ccnc(N(C)C)n3)c12", "test": "binding", "setting": "1 µM", "remaining binding [%]": 100}
{"Compound": "O=C(c1ccc(Nc2nccc(-c3cc4ccccc4s3)n2)cc1)N1CCC(N2CCCC2)CC1", "test": "binding, competition with immobilised ligand", "setting": "1 µM", "remaining binding [%]": 85}
{"Compound": "CN(CCCC(F)(F)F)c1nccc(-c2cnn3ncccc23)n1", "test": "binding", "setting": "1 µM", "remaining binding [%]": 82}
{"Compound": "C[C@H](c1ccc(F)cc1)N(Cc1cccc(C(=O)O)c1)C(=O)c1cnc2ccccc2c1", "test": "cell-free assay, competition with immobilised ligand", "setting": "1 µM", "remaining binding [%]": 63}
{"Compound": "CN(C)c1nccc(-c2cnc3ncccn23)n1", "test": "binding", "setting": "1 µM", "remaining binding [%]": 99}
{"Compound": "CC(C)CC(=O)N1CCc2nc(-c3ccc(Br)cc3)nc(N(C)Cc3ccccc3)c2C1", "test": "cell-free assay, competition with immobilised ligand", "setting": "0.1 µM", "remaining binding [%]": 100}
{"Compound": "C[C@@H](c1ccc(-n2cnc3c(N)ncnc32)cc1)N1CCc2nn(C)c(Cc3ccccc3)c2C1=O", "test": "binding, competition with immobilised ligand", "setting": "0.1 µM", "remaining binding [%]": 100}
{"Compound": "CN(c1nccc(-c2cnn3ncccc23)n1)C1CC1", "test": "binding", "setting": "1 µM", "remaining binding [%]": 85}
{"Compound": "CS(=O)(=O)N1CCCC(NC(=O)[C@H](CCC2CCCCC2)NC(=O)c2ccc(CNC(=O)c3cnc4ccccn34)cc2)C1 (some centres unmarked)", "test": "cell-free assay, competition with immobilised ligand", "setting": "0.1 µM", "remaining binding [%]": 80}
{"Compound": "CC1CCCN1c1nccc(-c2cnn3ncccc23)n1 (centres unmarked)", "test": "binding", "setting": "1 µM", "remaining binding [%]": 69}
{"Compound": "O=C(c1ccc(Nc2ncc(Cl)c(-c3ccc(Cl)s3)n2)cc1)N1CCC(N2CCCC2)CC1", "test": "binding, competition with immobilised ligand", "setting": "1 µM", "remaining binding [%]": 100}
